In brackets after ≈: the same amount, converted by molar mass. Activity calls are given as the source filed them. No cut-off for these calls is given here.
Key:
MOLT-3 [1] = test: Cytotoxicity against MOLT3 Leukemia cells by MTS assay; assay type: functional, cell-based, Homo sapiens; details: Homo sapiens, MOLT-3
Method in brief: (§1)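 MTS tetrazolium reduction assay; cells grown under optimal culture conditions for 20 h with compound at 10 to 500 µM or without it; MTS reagent then added for 1 h at 37 °C, humidified 5% CO2; absorbance read at 490 nm. Triplicate. IC50 is the concentration giving 50% reduction of absorbance.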

THP-1 = test: Cytotoxicity against THP1 Leukemia cells by MTS assay; assay type: functional, cell-based, Homo sapiens; details: Homo sapiens, THP-1; method in brief: as §1
U-937 = test: Cytotoxicity against U937 Lymphoma cells by MTS assay; assay type: functional, cell-based, Homo sapiens; details: Homo sapiens, U-937; method in brief: as §1
Vero [2] = test: Cytotoxicity against normal vero kidney cells by MTS assay; assay type: functional, cell-based, Chlorocebus sabaeus; details: Chlorocebus sabaeus, Vero; method in brief: as §1
MOLT-3 [3] = test: Cytotoxicity against MOLT3 Leukemia cells after 24 hrs of treatment; assay type: functional, cell-based; details: Homo sapiens, MOLT-3, 24 h
Method in brief: (§2)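 Trypan blue exclusion; cells exposed under optimal culture conditions to new compounds at 10 to 500 µM (actinomycin D 1 to 200 µM) or control medium for the stated time. CC50 is the concentration causing 50% toxicity by trypan blue.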

MOLT-3 [4] = test: Cytotoxicity against MOLT3 Leukemia cells after 48 hrs of treatment; assay type: functional, cell-based; details: Homo sapiens, MOLT-3, 48 h; method in brief: as §2
MOLT-3 [5] = test: Cytotoxicity against MOLT3 Leukemia cells after 72 hrs of treatment; assay type: functional, cell-based; details: Homo sapiens, MOLT-3, 72 h; method in brief: as §2
MOLT-3 [6] = test: Potentiation of fas-mediated apoptosis in MOLT3 cells; assay type: functional, cell-based; details: Homo sapiens
Method in brief: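 MOLT-3 cells given anti-fas antibody (CH11) at 25, 50 or 100 ng/mL, alone or immediately after compound at 25 or 50 µM. Cultured 20 h, stained with acridine orange, and apoptosis scored by fluorescence microscopy.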

HEL = test: Antiviral activity against HEL cells; assay type: functional, Homo sapiens; details: Homo sapiens, HEL; read-out: MCC
Method in brief: (§3)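 Cytotoxicity scored as the concentration giving a microscopically detectable alteration of normal cell morphology in HEL, HeLa or Vero cells.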

Vero [7] = test: Antiviral activity against vero cells; assay type: functional, Chlorocebus sabaeus; details: Chlorocebus sabaeus, Vero; read-out: MCC; method in brief: as §3
HeLa = test: Antiviral activity against HeLa cells; assay type: functional, Homo sapiens; details: Homo sapiens, HeLa; read-out: MCC; method in brief: as §3
Human alphaherpesvirus 1 [8] = test: Antiviral activity against Herpes simplex virus 1 KOS strain in HEL cells; assay type: functional, Human herpesvirus 1 strain KOS; details: Human alphaherpesvirus 1, KOS
Method in brief: (§4)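 Minimum inhibitory concentration (µg/mL) needed to reduce virus-induced cytopathogenicity by 50%; HSV strains in HEL cells, Punta Toro virus in Vero cells.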

Human alphaherpesvirus 2 = test: Antiviral activity against Herpes simplex virus 2 G strain in HEL cells; assay type: functional; details: Human alphaherpesvirus 2, G; method in brief: as §4
Vaccinia virus = test: Antiviral activity against Vaccinia virus in HEL cells; assay type: functional; details: Orthopoxvirus vaccinia
Method in brief: (§5)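 Virus infection of HEL cell cultures. The endpoint is the minimum inhibitory concentration (µg/mL) that reduces virus-induced cytopathogenicity by 50%.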

[9] = tested on: Vesicular stomatitis virus; test: Antiviral activity against Vesicular stomatitis virus in HEL cells; assay type: functional; method in brief: as §5
Human alphaherpesvirus 1 [10] = test: Antiviral activity against herpes simplex virus 1 TK- KOS ACVr strain in HEL cells; assay type: functional; details: Human alphaherpesvirus 1, TK- KOS ACVr; read-out: MIC50; method in brief: as §4
Human respirovirus 3 = test: Antiviral activity against Parainfluenza-3 virus in vero cells; assay type: functional
Method in brief: (§6)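 Virus infection of Vero cell cultures. The endpoint is the minimum inhibitory concentration (µg/mL) that reduces virus-induced cytopathogenicity by 50%.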

[11] = tested on: Mammalian orthoreovirus 1; test: Antiviral activity against Reovirus 1 in vero cells; assay type: functional; method in brief: as §6
Sindbis virus = test: Antiviral activity against Sindbis virus in vero cells; assay type: functional; method in brief: as §6
Coxsackievirus B4 [12] = test: Antiviral activity against Coxsackie virus B4 in vero cells; assay type: functional; details: Enterovirus B; method in brief: as §6
Punta Toro virus = test: Antiviral activity against Punta Toro virus in vero cells; assay type: functional; details: Punta Toro virus; read-out: MIC50; method in brief: as §4
[13] = tested on: Respiratory syncytial virus; test: Antiviral activity against Respiratory syncytial virus in HeLa cells; assay type: functional; details: human respiratory syncytial virus
Method in brief: (§7)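 Virus infection of HeLa cell cultures. The endpoint is the minimum inhibitory concentration (µg/mL) that reduces virus-induced cytopathogenicity by 50%.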

Coxsackievirus B4 [14] = test: Antiviral activity against Coxsackie virus B4 in HeLa cells; assay type: functional; details: Enterovirus B; method in brief: as §7
[15] = tested on: Vesicular stomatitis virus; test: Antiviral activity against Vesicular stomatitis virus in HeLa cells; assay type: functional; method in brief: as §7

Q: `OC[C@@H]1C[C@H](c2c3ccccc3cc3ccccc23)N(Cc2ccccc2)O1` (racemic) was tested. Which IC50 (MOLT-3 [1]) did it give?
A: > 500 µM

Q: For `CN1O[C@H](CO)C[C@@H]1c1ccc2ccc3cccc4ccc1c2c34` (racemic), which IC50 (THP-1) is on record?
A: 107 µM

Q: What about the IC50 (MOLT-3 [1]) of the same compound?
A: 112 µM

Q: And the IC50 (U-937)?
A: 111 µM

Q: What about the IC50 (Vero [2]) of the same compound?
A: 159 µM

Q: What about the AC50 (MOLT-3 [3]) of the same compound?
A: 118 µM

Q: And the CC50 (MOLT-3 [3])?
A: 278 µM

Q: And the AC50 (MOLT-3 [4])?
A: 71 µM

Q: What about the CC50 (MOLT-3 [4]) of the same compound?
A: 168 µM

Q: And the AC50 (MOLT-3 [5])?
A: 67 µM

Q: And the CC50 (MOLT-3 [5])?
A: 133 µM

Q: What does the source list for `OC[C@@H]1C[C@H](c2cc3ccccc3c3ccccc23)N(Cc2ccccc2)O1` (racemic)?
A: Activity (MOLT-3 [6]): Active; IC50 (THP-1): 50 µM; IC50 (MOLT-3 [1]): 78 µM; IC50 (U-937): 54 µM; IC50 (Vero [2]): 63 µM; AC50 (MOLT-3 [3]): 69 µM; CC50 (MOLT-3 [3]): 73 µM

Q: What does the source list for `CN1O[C@H](CO)C[C@@H]1c1cc2ccccc2c2ccccc12` (racemic)?
A: IC50 (THP-1): 169 µM; IC50 (MOLT-3 [1]): 125 µM; IC50 (U-937): 153 µM; IC50 (Vero [2]): 246 µM; MCC (HEL): 400 µg/mL; MCC (Vero [7]): 80 µg/mL; MCC (HeLa): 80 µg/mL; MIC50 (Human alphaherpesvirus 1 [8]): > 80 µg/mL; MIC50 (Human alphaherpesvirus 2): > 80 µg/mL; MIC50 (Vaccinia virus): > 80 µg/mL; MIC50 [9]: > 80 µg/mL; MIC50 (Human alphaherpesvirus 1 [10]): 48 µg/mL (≈ 164 µM); MIC50 (Human respirovirus 3): > 16 µg/mL; MIC50 [11]: > 16 µg/mL; MIC50 (Sindbis virus): > 16 µg/mL; MIC50 (Coxsackievirus B4 [12]): > 16 µg/mL; MIC50 (Punta Toro virus): 9.6 µg/mL (≈ 32.7 µM); MIC50 [13]: > 16 µg/mL; MIC50 (Coxsackievirus B4 [14]): > 16 µg/mL; MIC50 [15]: > 16 µg/mL

Q: `CN1O[C@@H](CO)C[C@@H]1c1c2ccccc2cc2ccccc12` (racemic) was tested. Which IC50 (MOLT-3 [1]) did it give?
A: > 500 µM

Q: For `OC[C@@H]1C[C@H](c2ccc3ccc4cccc5ccc2c3c45)N(Cc2ccccc2)O1` (racemic), which IC50 (THP-1) is on record?
A: 192 µM

Q: What about the IC50 (MOLT-3 [1]) of the same compound?
A: 127 µM

Q: What about the IC50 (U-937) of the same compound?
A: 193 µM

Q: What about the IC50 (Vero [2]) of the same compound?
A: 301 µM

Q: And the AC50 (MOLT-3 [3])?
A: > 500 µM

Q: And the CC50 (MOLT-3 [3])?
A: > 500 µM

Q: What about the AC50 (MOLT-3 [4]) of the same compound?
A: 97 µM

Q: What about the CC50 (MOLT-3 [4]) of the same compound?
A: 97 µM

Q: And the AC50 (MOLT-3 [5])?
A: 67 µM

Q: And the CC50 (MOLT-3 [5])?
A: 58 µM

Q: For `OC[C@H]1C[C@H](c2c3ccccc3cc3ccccc23)N(Cc2ccccc2)O1` (racemic), which IC50 (MOLT-3 [1]) is on record?
A: > 500 µM
